Test results as given in ChEMBL document CHEMBL4321879, “Novel Class of Colony-Stimulating Factor 1 Receptor Kinase Inhibitors Based on an o-Aminopyridyl Alkynyl Scaffold as Potential Treatment for Inflammatory Disorders” (J Med Chem, 2020).

Columns and labels:
[1] = target: Tyrosine-protein kinase ABL1 (Homo sapiens) (UniProt P00519); assay: Inhibition of recombinant human N-terminal His6-tagged Abl (27 to end residues) expressed in baculovirus infected Sf21 insect cells at 10 nM using poly (Glu, Tyr)4:1 as substrate measured after 1 hr by ELISA relative to control
Procedure, shortened: (§1)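 Recombinant kinase was incubated with compound in reaction buffer containing 5 μM ATP, in wells precoated with poly(Glu,Tyr) 4:1, for 1 h at 37 °C. Phosphorylation was detected by ELISA.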

[2] = target: Receptor tyrosine-protein kinase erbB-4 (Homo sapiens) (UniProt Q15303); assay: Inhibition of recombinant human N-terminal His6-tagged Erbb4 (706 to 991 residues) expressed in baculovirus infected Sf21 insect cells at 1000 nM using poly (Glu, Tyr)4:1 as substrate measured after 1 hr by ELISA relative to control; procedure, shortened: as §1
[3] = target: Proto-oncogene tyrosine-protein kinase Src (Homo sapiens) (UniProt P12931); assay: Inhibition of recombinant human full-length N-terminal His6-tagged Src expressed in Sf21 insect cells at 10 nM using poly (Glu, Tyr)4:1 as substrate measured after 1 hr by ELISA relative to control
Procedure, shortened: (§2)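 ELISA kinase assay: recombinant kinase added to wells precoated with poly(Glu,Tyr)4:1 and incubated with compound in reaction buffer containing 5 μM ATP, 37 °C for 1 h; wells then washed before antibody detection.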

[4] = target: Tyrosine-protein kinase ITK/TSK (Homo sapiens) (UniProt Q08881); assay: Inhibition of recombinant human N-terminal His6-tagged ITK (352 to 617 residues) expressed in baculovirus infected Sf21 insect cells at 100 nM using poly (Glu, Tyr)4:1 as substrate measured after 1 hr by ELISA relative to control; procedure, shortened: as §2
[5] = target: Platelet-derived growth factor receptor alpha (Homo sapiens) (UniProt P16234); assay: Inhibition of recombinant human N-terminal His6-tagged PDGFRalpha (550 to end residues) expressed in baculovirus infected Sf21 insect cells at 10 nM using poly (Glu, Tyr)4:1 as substrate measured after 1 hr by ELISA relative to control; procedure, shortened: as §2
[6] = target: Fibroblast growth factor receptor 1 (Homo sapiens, UniProt P11362); assay: Inhibition of recombinant human N-terminal GST-tagged FGFR1 (456 to 765 residues) expressed in baculovirus infected Sf21 insect cells at 100 nM using poly (Glu, Tyr)4:1 as substrate measured after 1 hr by ELISA relative to control; procedure, shortened: as §1
[7] = target: Receptor tyrosine-protein kinase erbB-2 (Homo sapiens) (UniProt P04626); assay: Inhibition of recombinant Erbb2 (unknown origin) at 100 nM using poly (Glu, Tyr)4:1 as substrate measured after 1 hr by ELISA relative to control; procedure, shortened: as §1
[8] = target: Vascular endothelial growth factor receptor 2 (Homo sapiens) (UniProt P35968); assay: Inhibition of recombinant human VEGFR2 (D1-7) expressed in Spodoptera frugiperda insect cells at 1000 nM using poly (Glu, Tyr)4:1 as substrate measured after 1 hr by ELISA relative to control; procedure, shortened: as §2
[9] = Cmax in Sprague-Dawley rat at 5 mg/kg, po administered via gavage by LC-MS/MS analysis; type: ADME, organism-based; parameters: dose 5 mg/kg, route oral; conditions: in vivo
Procedure, shortened: (§3)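 Male SD rats (200 ± 20 g) were fasted 12 h with free access to water, n = 3 per group. One group received 2 mg/kg iv in DMSO/EtOH/PEG300/saline (5/5/40/50). The other received 5 mg/kg by oral gavage in DMSO/HPMC (5/95). Femoral-vein plasma was taken at 15–1440 min, methanol-precipitated with internal standard, and measured by LC–MS/MS. Noncompartmental analysis; AUC by trapezoidal method.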

[10] = target: Activated CDC42 kinase 1 (Homo sapiens) (UniProt Q07912); assay: Inhibition of recombinant human N-terminal GST-tagged ACK1 (1 to 389 residues) expressed in baculovirus infected Sf21 insect cells at 100 nM using poly (Glu, Tyr)4:1 as substrate measured after 1 hr by ELISA relative to control; procedure, shortened: as §1
[11] = target: T1, Fibroblast growth factor receptor 3 (Homo sapiens, UniProt P22607); assay: Inhibition of recombinant human N-terminal His6-tagged FGFR3 (447 to 761 residues) expressed in baculovirus infected Sf21 insect cells at 100 nM using poly (Glu, Tyr)4:1 as substrate measured after 1 hr by ELISA relative to control; procedure, shortened: as §1
[12] = target: Tyrosine-protein kinase BTK (Homo sapiens) (UniProt Q06187); assay: Inhibition of recombinant human full-length N-terminal His6-tagged BTK expressed in baculovirus infected Sf21 insect cells at 1000 nM using poly (Glu, Tyr)4:1 as substrate measured after 1 hr by ELISA relative to control; procedure, shortened: as §2
[13] = target: Fibroblast growth factor receptor 2 (Homo sapiens, UniProt P21802); assay: Inhibition of recombinant human N-terminal His6-tagged FGFR2 (456 to 770 residues) expressed in baculovirus infected Sf21 insect cells using poly (Glu, Tyr)4:1 as substrate measured after 1 hr by ELISA; procedure, shortened: as §1
[14] = target: Vascular endothelial growth factor receptor 3 (Homo sapiens) (UniProt P35916); assay: Inhibition of recombinant VEGFR3 (unknown origin) at 100 nM using poly (Glu, Tyr)4:1 as substrate measured after 1 hr by ELISA relative to control; procedure, shortened: as §1
[15] = Tmax in Sprague-Dawley rat at 5 mg/kg, po administered via gavage by LC-MS/MS analysis; type: ADME, organism-based; conditions: in vivo
Procedure, shortened: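 Male SD rats (200 ± 20 g), fasted 12 h, n = 3; oral gavage 5 mg/kg in DMSO/HPMC (5/95). Femoral vein blood at 15–1440 min; plasma precipitated with methanol plus internal standard, LC–MS/MS; noncompartmental analysis, Tmax observed directly, MRT = AUMC/AUC.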

[16] = target: T1, Fibroblast growth factor receptor 3; assay: Inhibition of recombinant human N-terminal His6-tagged FGFR3 (447 to 761 residues) expressed in baculovirus infected Sf21 insect cells at 1000 nM using poly (Glu, Tyr)4:1 as substrate measured after 1 hr by ELISA relative to control; procedure, shortened: as §1
[17] = Volume of distribution at steady state in Sprague-Dawley rat at 2 mg/kg, iv administered […] by LC-MS/MS analysis; type: ADME, organism-based; conditions: in vivo, read-out: Vdss
Procedure, shortened: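 Male SD rats (200 ± 20 g), fasted 12 h, n = 3; single intravenous dose of 2 mg/kg in DMSO/EtOH/PEG300/saline (5/5/40/50). Femoral vein blood at 15–1440 min; plasma precipitated with methanol containing internal standard, assayed by LC–MS/MS; noncompartmental analysis (MRT = AUMC/AUC, Vss = CL × MRT).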

[18] = target: Receptor tyrosine-protein kinase erbB-2 (Homo sapiens) (UniProt P04626); assay: Inhibition of recombinant Erbb2 (unknown origin) at 1000 nM using poly (Glu, Tyr)4:1 as substrate measured after 1 hr by ELISA relative to control; procedure, shortened: as §1
[19] = Clearance in Sprague-Dawley rat at 2 mg/kg, iv administered […] by LC-MS/MS analysis; type: ADME, organism-based; conditions: in vivo; procedure, shortened: as §3
[20] = target: Proto-oncogene tyrosine-protein kinase Src (Homo sapiens) (UniProt P12931); assay: Inhibition of recombinant human full-length N-terminal His6-tagged Src expressed in Sf21 insect cells at 1000 nM using poly (Glu, Tyr)4:1 as substrate measured after 1 hr by ELISA relative to control; procedure, shortened: as §2

Sequence of Proto-oncogene tyrosine-protein kinase Src (Homo sapiens) (P12931 2-536 limits assumed): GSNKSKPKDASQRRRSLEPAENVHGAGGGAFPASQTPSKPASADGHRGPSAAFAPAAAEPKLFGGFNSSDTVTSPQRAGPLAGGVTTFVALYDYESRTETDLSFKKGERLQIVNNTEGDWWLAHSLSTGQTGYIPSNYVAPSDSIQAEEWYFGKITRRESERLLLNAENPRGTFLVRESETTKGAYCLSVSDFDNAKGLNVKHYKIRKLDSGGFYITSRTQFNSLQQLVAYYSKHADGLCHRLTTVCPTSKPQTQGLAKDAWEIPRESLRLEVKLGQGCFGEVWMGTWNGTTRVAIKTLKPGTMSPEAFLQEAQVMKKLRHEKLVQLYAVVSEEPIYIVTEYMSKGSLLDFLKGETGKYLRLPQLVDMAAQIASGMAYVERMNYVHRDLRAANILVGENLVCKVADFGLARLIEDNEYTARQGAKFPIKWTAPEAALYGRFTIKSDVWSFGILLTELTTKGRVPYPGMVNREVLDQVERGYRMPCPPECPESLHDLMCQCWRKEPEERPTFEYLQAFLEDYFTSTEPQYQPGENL
T1 sequence (P22607 23-806 limits assumed): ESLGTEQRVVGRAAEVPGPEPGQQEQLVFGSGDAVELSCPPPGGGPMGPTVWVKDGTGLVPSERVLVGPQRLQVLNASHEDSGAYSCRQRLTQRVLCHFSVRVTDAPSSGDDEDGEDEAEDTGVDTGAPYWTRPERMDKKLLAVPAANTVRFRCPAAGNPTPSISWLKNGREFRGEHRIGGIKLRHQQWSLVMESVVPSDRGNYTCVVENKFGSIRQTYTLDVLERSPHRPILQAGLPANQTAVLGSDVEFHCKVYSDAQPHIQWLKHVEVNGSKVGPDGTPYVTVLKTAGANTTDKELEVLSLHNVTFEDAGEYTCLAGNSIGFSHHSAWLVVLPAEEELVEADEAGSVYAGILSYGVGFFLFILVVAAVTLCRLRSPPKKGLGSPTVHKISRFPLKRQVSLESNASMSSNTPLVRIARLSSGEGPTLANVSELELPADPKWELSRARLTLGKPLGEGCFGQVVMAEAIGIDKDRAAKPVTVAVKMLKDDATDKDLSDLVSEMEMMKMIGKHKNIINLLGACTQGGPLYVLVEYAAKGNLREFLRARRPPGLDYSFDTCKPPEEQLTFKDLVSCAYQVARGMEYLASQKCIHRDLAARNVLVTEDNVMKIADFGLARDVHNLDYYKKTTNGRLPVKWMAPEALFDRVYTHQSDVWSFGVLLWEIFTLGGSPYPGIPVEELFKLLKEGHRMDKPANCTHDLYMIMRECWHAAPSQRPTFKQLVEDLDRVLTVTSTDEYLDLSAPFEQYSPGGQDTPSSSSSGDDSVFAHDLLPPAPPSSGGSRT
Sequence of Receptor tyrosine-protein kinase erbB-2 (Homo sapiens) (P04626 whole entry): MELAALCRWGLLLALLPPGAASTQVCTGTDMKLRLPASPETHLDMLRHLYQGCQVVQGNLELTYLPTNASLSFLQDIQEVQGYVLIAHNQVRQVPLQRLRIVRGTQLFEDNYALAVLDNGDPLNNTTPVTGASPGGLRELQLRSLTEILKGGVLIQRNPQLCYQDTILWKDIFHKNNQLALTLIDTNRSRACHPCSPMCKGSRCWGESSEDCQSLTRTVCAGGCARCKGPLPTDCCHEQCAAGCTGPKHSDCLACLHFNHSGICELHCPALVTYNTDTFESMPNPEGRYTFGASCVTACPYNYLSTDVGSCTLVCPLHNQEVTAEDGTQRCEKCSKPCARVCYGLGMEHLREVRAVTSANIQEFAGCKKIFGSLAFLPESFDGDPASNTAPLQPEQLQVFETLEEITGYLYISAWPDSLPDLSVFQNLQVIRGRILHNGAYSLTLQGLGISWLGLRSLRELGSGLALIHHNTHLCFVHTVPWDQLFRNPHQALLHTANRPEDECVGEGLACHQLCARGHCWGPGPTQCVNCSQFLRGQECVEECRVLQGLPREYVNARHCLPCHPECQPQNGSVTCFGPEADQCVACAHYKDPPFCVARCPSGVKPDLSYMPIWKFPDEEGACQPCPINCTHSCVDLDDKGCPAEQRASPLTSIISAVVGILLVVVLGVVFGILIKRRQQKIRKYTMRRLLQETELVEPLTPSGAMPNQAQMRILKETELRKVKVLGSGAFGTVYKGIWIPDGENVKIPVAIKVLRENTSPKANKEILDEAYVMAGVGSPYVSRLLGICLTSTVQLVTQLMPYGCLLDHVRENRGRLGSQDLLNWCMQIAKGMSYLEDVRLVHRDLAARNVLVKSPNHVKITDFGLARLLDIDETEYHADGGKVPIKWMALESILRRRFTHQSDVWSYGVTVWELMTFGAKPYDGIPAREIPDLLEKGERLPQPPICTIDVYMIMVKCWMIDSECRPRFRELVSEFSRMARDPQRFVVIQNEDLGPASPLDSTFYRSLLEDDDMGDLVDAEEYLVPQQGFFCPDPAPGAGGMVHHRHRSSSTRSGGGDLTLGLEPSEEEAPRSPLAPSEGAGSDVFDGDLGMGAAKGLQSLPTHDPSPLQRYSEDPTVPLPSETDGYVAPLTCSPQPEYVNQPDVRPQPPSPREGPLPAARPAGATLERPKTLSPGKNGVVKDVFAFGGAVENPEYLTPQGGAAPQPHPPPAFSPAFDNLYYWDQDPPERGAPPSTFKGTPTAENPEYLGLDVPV
Sequence of Tyrosine-protein kinase ITK/TSK (Homo sapiens) (Q08881 whole entry, the tested form may be a part): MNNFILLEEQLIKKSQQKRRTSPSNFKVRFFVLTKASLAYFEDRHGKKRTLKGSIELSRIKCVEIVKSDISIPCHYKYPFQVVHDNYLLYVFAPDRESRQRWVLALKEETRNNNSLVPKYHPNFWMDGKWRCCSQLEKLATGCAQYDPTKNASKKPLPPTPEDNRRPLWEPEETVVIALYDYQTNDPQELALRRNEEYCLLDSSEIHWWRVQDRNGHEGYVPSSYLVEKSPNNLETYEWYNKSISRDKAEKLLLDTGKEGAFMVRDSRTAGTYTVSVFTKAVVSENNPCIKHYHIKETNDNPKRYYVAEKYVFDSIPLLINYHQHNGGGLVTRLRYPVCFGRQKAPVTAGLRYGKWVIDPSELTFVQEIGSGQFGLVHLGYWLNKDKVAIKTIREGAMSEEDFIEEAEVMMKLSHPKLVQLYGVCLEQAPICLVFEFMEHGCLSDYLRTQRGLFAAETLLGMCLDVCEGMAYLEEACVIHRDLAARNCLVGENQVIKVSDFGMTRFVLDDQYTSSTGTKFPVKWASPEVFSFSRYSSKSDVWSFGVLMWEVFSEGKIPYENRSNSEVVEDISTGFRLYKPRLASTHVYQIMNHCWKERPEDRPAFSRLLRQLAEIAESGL
Sequence of Platelet-derived growth factor receptor alpha (Homo sapiens) (P16234 whole entry, the tested form may be a part): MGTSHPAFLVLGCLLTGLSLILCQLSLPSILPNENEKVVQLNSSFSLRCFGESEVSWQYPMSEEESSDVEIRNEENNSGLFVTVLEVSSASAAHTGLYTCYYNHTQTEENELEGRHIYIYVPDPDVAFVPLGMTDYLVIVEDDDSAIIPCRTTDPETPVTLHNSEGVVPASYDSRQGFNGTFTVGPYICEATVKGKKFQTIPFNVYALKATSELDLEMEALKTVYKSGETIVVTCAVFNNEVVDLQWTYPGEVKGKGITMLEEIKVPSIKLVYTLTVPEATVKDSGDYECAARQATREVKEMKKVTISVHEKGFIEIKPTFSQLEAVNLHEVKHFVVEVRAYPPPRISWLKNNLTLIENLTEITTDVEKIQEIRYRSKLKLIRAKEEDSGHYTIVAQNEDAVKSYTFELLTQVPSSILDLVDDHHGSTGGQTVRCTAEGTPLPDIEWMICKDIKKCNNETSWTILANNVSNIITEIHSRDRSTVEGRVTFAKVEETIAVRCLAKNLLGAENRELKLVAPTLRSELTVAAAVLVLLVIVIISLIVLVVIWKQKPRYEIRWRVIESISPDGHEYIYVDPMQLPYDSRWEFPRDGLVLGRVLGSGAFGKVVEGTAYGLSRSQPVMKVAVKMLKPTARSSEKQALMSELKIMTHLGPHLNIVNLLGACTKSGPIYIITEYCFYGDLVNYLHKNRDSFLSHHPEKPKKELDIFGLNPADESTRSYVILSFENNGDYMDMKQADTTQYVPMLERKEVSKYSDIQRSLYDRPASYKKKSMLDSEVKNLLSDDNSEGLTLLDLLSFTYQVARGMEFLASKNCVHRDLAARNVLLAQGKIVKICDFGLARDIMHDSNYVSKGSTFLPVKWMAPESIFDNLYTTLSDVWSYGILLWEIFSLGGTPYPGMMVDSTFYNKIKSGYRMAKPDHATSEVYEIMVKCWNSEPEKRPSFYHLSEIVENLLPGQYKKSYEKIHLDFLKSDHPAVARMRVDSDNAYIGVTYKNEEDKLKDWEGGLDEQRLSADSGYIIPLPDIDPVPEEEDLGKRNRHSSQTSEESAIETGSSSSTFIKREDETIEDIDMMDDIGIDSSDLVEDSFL
Sequence of Fibroblast growth factor receptor 2 (P21802 whole entry, the tested form may be a part): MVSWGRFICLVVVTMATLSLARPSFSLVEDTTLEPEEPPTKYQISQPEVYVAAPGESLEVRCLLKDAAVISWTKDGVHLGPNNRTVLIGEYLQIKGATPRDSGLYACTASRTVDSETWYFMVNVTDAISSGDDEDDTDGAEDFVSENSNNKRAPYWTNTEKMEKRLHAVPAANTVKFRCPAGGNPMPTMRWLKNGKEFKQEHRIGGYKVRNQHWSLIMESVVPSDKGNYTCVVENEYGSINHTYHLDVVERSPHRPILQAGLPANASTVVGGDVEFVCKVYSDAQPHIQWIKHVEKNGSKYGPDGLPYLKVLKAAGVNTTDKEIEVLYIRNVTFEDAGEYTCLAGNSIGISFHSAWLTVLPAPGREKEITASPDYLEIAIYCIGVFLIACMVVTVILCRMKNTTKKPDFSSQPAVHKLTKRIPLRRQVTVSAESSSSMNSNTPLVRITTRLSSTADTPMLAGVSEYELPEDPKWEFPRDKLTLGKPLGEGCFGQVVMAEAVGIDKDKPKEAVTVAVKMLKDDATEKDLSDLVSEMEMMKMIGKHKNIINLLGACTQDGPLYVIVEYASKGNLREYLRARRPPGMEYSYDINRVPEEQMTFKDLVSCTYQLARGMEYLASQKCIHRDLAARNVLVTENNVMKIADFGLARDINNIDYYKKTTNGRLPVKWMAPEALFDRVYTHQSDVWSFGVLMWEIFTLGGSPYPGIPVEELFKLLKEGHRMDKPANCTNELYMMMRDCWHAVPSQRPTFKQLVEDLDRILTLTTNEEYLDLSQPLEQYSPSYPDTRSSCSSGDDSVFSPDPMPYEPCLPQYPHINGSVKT

Q: For `Cc1ccc(C(=O)Nc2ccc(Cl)cc2)cc1C#Cc1cc(-c2cnn(C)c2)cnc1N`, which inhibition [1] is on record?
A: 0%

Q: What about the inhibition [2] of the same compound?
A: 1.6%

Q: What about the inhibition [3] of the same compound?
A: 1.5%

Q: And the inhibition [4]?
A: 4.2%

Q: And the inhibition [5]?
A: 54.6%

Q: And the inhibition [6]?
A: 0%

Q: And the inhibition [7]?
A: 8.8%

Q: And the inhibition [8]?
A: 95.5%

Q: And the Cmax [9]?
A: 166 ng/mL

Q: What about the inhibition [10] of the same compound?
A: 10.3%

Q: And the inhibition [11]?
A: 0%

Q: And the inhibition [12]?
A: 8%

Q: And the IC50 [13]?
A: > 1 µM

Q: And the inhibition [14]?
A: 69.4%

Q: And the Tmax [15]?
A: 4 h

Q: And the inhibition [16]?
A: 2.3%

Q: What about the Vd [17] of the same compound?
A: 6.34 L/kg

Q: What about the inhibition [18] of the same compound?
A: 9.5%

Q: And the clearance [19]?
A: 46 mL/min/kg

Q: And the inhibition [20]?
A: 72.8%
